ROMK mod: modulators of human ROMK potassium channel. Tet-inducible ROMK, thallium flux fluorescence; actives lie on both sides. B-score at 10 µM. actives 2% (n = 130,000);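 active means signal ratio slope over the read window, or its plate-corrected B-score, at least 3 SD from the plate mean, either direction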;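 further: B-score of the F/F0 ratio slope over 7 to 12 s after thallium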
sdo1 growth: restores growth of sdo1-depleted yeast. S. cerevisiae sdo1-depleted JHY4D growth rescue, OD600 30 h; hits give high values; pdr5 snq2 efflux-pump mutant strain. z-score at 10 µM. actives 0.21% (n = 140,000);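 active means z-score above 3 at both the 24 hr and the 30 hr optical density reads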;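 further: z-score against mean and SD of all compound wells on the same plate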
ABCB1 block: human ABCB1 inhibition, ABCG2 as counter-screen; P08183; CCRF-Adr cells, JC-1 efflux, flow cytometry; inhibition, % at 6.6 µM; actives 0.067% (n = 190,000); AID 1326; in the data active means inhibition above about 40%;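 further: 0% = vehicle and 100% = reference inhibitor; higher value means more JC-1 retained so stronger ABCB1 efflux block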
Target sequence (P08183 whole entry, looked up): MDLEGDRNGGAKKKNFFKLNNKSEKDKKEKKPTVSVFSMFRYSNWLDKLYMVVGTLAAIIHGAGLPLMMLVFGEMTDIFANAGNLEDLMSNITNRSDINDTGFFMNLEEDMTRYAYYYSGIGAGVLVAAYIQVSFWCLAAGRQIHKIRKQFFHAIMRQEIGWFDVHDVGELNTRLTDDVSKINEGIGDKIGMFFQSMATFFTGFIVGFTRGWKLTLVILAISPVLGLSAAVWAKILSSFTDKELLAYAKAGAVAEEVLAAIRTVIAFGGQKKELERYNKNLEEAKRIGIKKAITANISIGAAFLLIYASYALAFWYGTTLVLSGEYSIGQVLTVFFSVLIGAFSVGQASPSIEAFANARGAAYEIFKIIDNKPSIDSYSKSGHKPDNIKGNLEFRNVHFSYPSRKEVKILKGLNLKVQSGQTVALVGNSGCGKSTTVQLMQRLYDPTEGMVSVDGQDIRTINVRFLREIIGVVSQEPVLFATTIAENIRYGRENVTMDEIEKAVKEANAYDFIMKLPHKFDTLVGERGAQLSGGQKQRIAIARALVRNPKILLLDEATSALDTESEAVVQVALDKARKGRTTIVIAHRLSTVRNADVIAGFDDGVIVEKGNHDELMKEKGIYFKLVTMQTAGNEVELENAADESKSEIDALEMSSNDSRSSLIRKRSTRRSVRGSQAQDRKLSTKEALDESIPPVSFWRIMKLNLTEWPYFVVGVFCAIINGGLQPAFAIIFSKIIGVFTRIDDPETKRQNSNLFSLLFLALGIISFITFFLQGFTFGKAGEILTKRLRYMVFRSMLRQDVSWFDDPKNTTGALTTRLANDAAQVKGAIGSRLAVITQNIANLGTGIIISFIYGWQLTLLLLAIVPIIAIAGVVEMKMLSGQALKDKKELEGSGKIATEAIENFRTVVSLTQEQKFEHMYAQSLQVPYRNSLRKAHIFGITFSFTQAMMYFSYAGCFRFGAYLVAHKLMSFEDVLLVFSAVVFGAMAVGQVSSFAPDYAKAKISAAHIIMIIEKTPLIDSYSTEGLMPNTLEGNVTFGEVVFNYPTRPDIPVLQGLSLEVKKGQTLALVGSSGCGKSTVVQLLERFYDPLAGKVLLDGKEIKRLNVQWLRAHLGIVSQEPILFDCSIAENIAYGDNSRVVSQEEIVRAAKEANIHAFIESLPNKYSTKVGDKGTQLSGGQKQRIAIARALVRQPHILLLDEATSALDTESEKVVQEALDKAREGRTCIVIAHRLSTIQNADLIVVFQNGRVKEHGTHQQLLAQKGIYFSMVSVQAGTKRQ
Ins promoter up: MIN6 insulin promoter up-regulation. MIN6 insulin promoter-GFP reporter, high-content imaging; hits give high values. z-score at 5 µM. actives 0.3% (n = 190,000). AID 1625;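 active means z-score above 3 at 5 µM with at least 500 cells counted in the well; inconclusive means wells under 500 cells, flagged as cytotoxic or low count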
ABCG2 block: human ABCG2 inhibition, ABCB1 as counter-screen; Q9UNQ0; inhibition, % at 6.6 µM; actives 0.1% (n = 190,000); IgMXP3 cells, JC-1 efflux, flow cytometry; AID 1325;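 active means inhibition above 80%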;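 further: 0% = DMSO and 100% = nicardipine control wells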
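Test system: IgMXP3 cells (ABCG2) mixed with DDAO far-red-labelled CCRF-Adr cells (ABCB1). Reagent: JC-1 transporter substrate. Compound dosing: single test compound dose, 6.6 µM final. Times: 10 min compound exposure, 25 °C. Detection: flow cytometry of retained JC-1 fluorescence. Read-out basis: efflux inhibition in percent versus controls. Controls: nicardipine and DMSO wells.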
Autophagy HCS: alters autophagy in cells; MEF GFP-LC3 puncta imaging; test concentration mostly 10 µM; calls only at 10 µM (by protocol); actives 0.98% (n = 190,000);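 active means percentage of spot-positive cells more than 3 SD above its plate mean, without a fluorescence outlier flag or 80% toxicity; inconclusive means no clear call, values can overlap the other calls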;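 further: spot-positive cell cutoff set from DMSO-treated cells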
ABCB1 confirm: inhibits human ABCB1 efflux, confirmed at single point; shares compounds with ABCG2 block; CCRF-Adr cells, JC-1 efflux, flow cytometry; inhibition, % at 6.6 µM; actives 7% (n = 270);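 active means inhibition of pump activity above 50%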;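 further: 0% = DMSO and 100% = nicardipine full pump inhibition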
ABCG2 confirm: confirmation of human ABCG2 transporter inhibitors, ABCB1 counter-screen | shares compounds with ABCG2 block | IgMXP3 cells, JC-1 efflux, flow cytometry | inhibition, % at 6.6 µM | actives 6% (n = 270);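 active means inhibition above 50%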;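 further: 0% = DMSO wells and 100% = nicardipine pump inhibitor wells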
IgMXP3 fluor: IgMXP3 autofluorescence flag for ABCG2 confirmation | shares compounds with ABCG2 block | IgMXP3 cells, compound autofluorescence 488/530 nm, flow; hits give high values | fluorescence at 6.6 µM | actives 30% (n = 270) | AID 1480;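 active means fluorescence in ABCG2-expressing cells above the plate's control-well mean plus 3 SD, cut at about 15 in these data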;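 further: median cell fluorescence with compound minus that of DMSO-treated control cells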
CCRF-Adr fluor: CCRF-Adr autofluorescence flag for ABCB1 confirmation | AID 1483 | shares compounds with ABCG2 block | CCRF-Adr cells, compound autofluorescence 488/530 nm, flow cytometry; hits give high values | actives 30% (n = 270) | fluorescence at 6.6 µM;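 active means fluorescence beyond the plate control mean plus 3 SD, with a fluorescence-to-maximum score over 2, cut at about 25 in these data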
ROMK retest: confirmation of human ROMK potassium channel modulators; shares compounds with ROMK mod; ROMK thallium flux, fluorescence ratio; hits give low values; normalized thallium flux (F/F0 slope) at 10 µM; actives 54% (n = 3,000);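 active means Flux at 10 µM at least 3 SD below or above vehicle control mean in one or both replicates; inconclusive means no clear call, values can overlap the other calls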
Starred values were filed as active, the others as inactive; i = inactive; ? = inconclusive; nt = not tested or not shown; + = active, no number. Hits are enriched below; roughly 2.3% of the tested compounds scored in any of these assays.

SMILES	ROMK mod	sdo1 growth	ABCB1 block	Ins promoter up	ABCG2 block	Autophagy HCS	ABCB1 confirm	ABCG2 confirm	IgMXP3 fluor	CCRF-Adr fluor	others
C(#Cc1ccccc1)C[N+]1(CC#Cc2cccc3ccccc23)CCCC1	-4.5*	0.33	1	?	10	i	nt	nt	nt	nt	ROMK retest=0.049*
Cc1ccccc1CN1CCc2c(OCC(=O)N3CCCc4ccccc43)cccc2C1=O	-0.99	-0.89	47*	-0.19	52	i	29	36	22*	13	ROMK retest=0.08
CC(=O)Nc1ccc(C(=O)OCC(=O)c2cccc([N+](=O)[O-])c2)cc1	nt	0.2	0	nt	82*	i	0	46	-1.6	-4.8
O=C(NCCC1=CCCCC1)C1CC(=O)N(C2CCCCCC2)C1 (stereo not drawn)	nt	0.23	0	-0.08	1	i	nt	nt	nt	nt
O=C(c1ccco1)N1CCN(c2c([N+](=O)[O-])nn(-c3cccc(Cl)c3)[n+]2[O-])CC1	-0.74	nt	1	0.08	12	i	nt	nt	nt	nt
O=C(c1cccc(C(F)(F)F)c1)N1CCC(O)(CS(=O)(=O)Cc2ccc(Cl)cc2)CC1	nt	0.72	0	-0.01	4	i	nt	nt	nt	nt	ROMK retest=0.075
O=C1/C(=C/c2ccc(N3CCOCC3)o2)SC(=Nc2ccccc2)N1CCc1c[nH]c2ccccc12	nt	0.45	81*	nt	127*	+	3	0	77*	192*	ROMK retest=0.059*
Cc1ccc(C(=O)NNc2c3ccccc3nc3ccccc23)cc1	nt	nt	nt	-0.76	nt	nt	nt	nt	nt	nt
COC(=O)c1ccc(C(C(=O)NC2CCCCC2)N(Cc2ccccc2)C(=O)Cc2cccs2)cc1 (stereo not drawn)	-0.38	-0.38	48*	-0.65	45	i	26	27	-2.4	-4.5
CC(C)(C)c1ccc(C(=O)Nc2sc3c(c2C(=O)O)CCC3)cc1	0.23	nt	0	-1.1	2	i	nt	nt	nt	nt	ROMK retest=0.074
Cc1cc(C)c2[nH]c(=O)c(CN(CC3CCCO3)S(=O)(=O)c3ccc4c(c3)OCCO4)cc2c1 (stereo not drawn)	0.12	-1.2	3	-0.32	5	i	nt	nt	nt	nt
CCn1c(=O)n(CC)c2cc(S(=O)(=O)N3CCc4ccccc43)ccc21	nt	-1.1	1	-1.5	3	i	nt	nt	nt	nt	ROMK retest=?
CCN1CCN(C(c2nnnn2Cc2ccc3c(c2)OCO3)C(C)C)CC1 (stereo not drawn)	nt	-0.2	0	0.84	0	i	nt	nt	nt	nt
N#CC(C#N)=C1C=C2C=C(N3CCOCC3)CCC2CC1 (stereo not drawn)	nt	nt	169*	nt	53	i	11	50*	7.7	25
CCOc1ccc(OCC)c(NC(=O)C2CCCN(c3nc(C)cc(C)n3)C2)c1 (stereo not drawn)	nt	-1.1	2	nt	101*	i	8	28	2.7	9.7
O=c1c(/C=C(\O)c2ccccc2)nc2ccccc2n1-c1ccccc1	-2.6	-0.72	45*	1.9	44	?	42	8	3.8	77*
O=C1S/C(=C/c2ccc(N3CCOCC3)o2)C(=O)N1Cc1ccc(F)cc1	nt	-0.41	7	nt	111*	i	5	-10	196*	41*
CC(Nc1cc(N2CCNCC2)ccc1[N+](=O)[O-])c1ccccc1 (stereo not drawn)	-3.2*	0.96	2	-0.26	32	i	nt	nt	nt	nt	ROMK retest=0.053*
CCN(CC)c1ccc2cc(-c3nc4ccccc4[nH]3)c(=O)oc2c1	nt	-1	39	nt	65	+	-129	-15	122*	296*
CCCC(c1nnnn1C1CCCCC1)N1CCN(c2ncccn2)CC1 (stereo not drawn)	nt	-0.97	0	-0.23	0	i	nt	nt	nt	nt
O=C1c2cccc3cccc(c23)C(=O)N1OS(=O)(=O)c1ccc(Br)cc1	nt	-0.82	0	0.29	-1	i	nt	nt	nt	nt
COc1cccc(-c2ccc3c(N)c(C(=O)NC4CC4)sc3n2)c1	1	nt	nt	-0.98	nt	nt	nt	nt	nt	nt
O=C(N/N=C1\CCCc2c1[nH]c1ccc([N+](=O)[O-])cc21)c1ccncc1	nt	0.58	0	-0.25	114*	i	4	39	-1.1	-0.09
Cc1ccc2c(c1)C(c1ccccc1)N(C(=O)c1cc3ccccc3oc1=O)CC(=O)N2 (stereo not drawn)	1.3	-0.47	2	-4.4	6	i	nt	nt	nt	nt
NC(=O)c1ccc2c(=O)n3c(-c4cc(Cl)c(N)c(Cl)c4)csc3nc2c1	nt	nt	nt	-0.34	nt	nt	nt	nt	nt	nt
SMILES	ROMK mod	sdo1 growth	ABCB1 block	Ins promoter up	ABCG2 block	Autophagy HCS	ABCB1 confirm	ABCG2 confirm	IgMXP3 fluor	CCRF-Adr fluor	others
CCN(CC)S(=O)(=O)c1ccc(C(=O)N(c2ccc(C)cc2)C2C=CS(=O)(=O)C2)cc1 (stereo not drawn)	-0.23	nt	37	-0.25	19	i	2	1	3.6	-0.99
O=C(CCSc1ccccc1)Nc1ccccc1C(=O)N1CCCC1	1.2	0.17	1	0.59	1	i	nt	nt	nt	nt
OC1(c2cccc(C(F)(F)F)c2)CCN(c2ccc(-c3ccccc3)nn2)CC1	nt	-1.2	2	0.37	93*	i	14	37	8.4	51*
OCCC#Cc1ccc(CN2CCN(Cc3ccccc3)C(CCO)C2)cc1 (stereo not drawn)	-1.4	nt	14	0.1	89*	i	3	4	4.3	13
Cc1cc(N2CCCC2)ccc1/C=C1\NC(=S)N(C)C1=O	-3.2*	nt	1	nt	0	+	nt	nt	nt	nt	ROMK retest=0.025*
CCn1c(SCc2nc(-c3cccs3)no2)nnc1-c1c[nH]c2ccccc12	nt	-1.1	0	0.34	5	i	nt	nt	nt	nt	ROMK retest=0.057*
CC(C)(C)c1nc(Sc2ccc([N+](=O)[O-])cn2)n[nH]1	nt	nt	nt	1.3	nt	nt	nt	nt	nt	nt
COc1cc(/C=C2\SC(=Nc3ccccc3)N(CCc3c[nH]c4ccccc34)C2=O)ccc1OC(C)C(=O)O (stereo not drawn)	nt	1.1	0	0.02	-2	i	nt	nt	nt	nt
CCOC(=O)c1sc(Nc2nc3cc4c(cc3s2)OCO4)cc1C	nt	-1.6	195*	-0.5	175*	i	2	16	-1.6	-2.2
CC(C)N(Cc1nc(-c2ccc3c(c2)OCO3)no1)Cc1nccn1C	0.76	nt	3	0.36	1	i	nt	nt	nt	nt
CN(C)S(=O)(=O)c1ccc(C(=O)Nc2nnc(-c3ccco3)o2)cc1	nt	nt	0	-0.24	1	i	nt	nt	nt	nt
C=CCN1C(=O)/C(=C\C=C2\N(C)c3ccccc3C2(C)C)SC1=S	nt	0.57	61*	nt	189*	+	27	-35	145*	186*
